# ChEMBL document CHEMBL4699415, “Synthesis and anti-HBV activity of carbocyclic nucleoside hybrids with salient features of entecavir and aristeromycin” (RSC Med Chem, 2020)
# Tests used:
# [1] = Cytotoxicity against human HepG2.2.15.7 cells assessed as reduction in cell viability; type: cell-based
# Outline: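 HepG2.2.15.7 cells, 1 × 10^4 per well, seeded 24 h, then kept nine days with graded concentrations, medium with drug renewed every three days. Viability read by tetrazolium dye method. CC50 is the concentration reducing viable cells by 50%.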
# Hepatitis B virus = test: Antiviral activity against Hepatitis B virus infected in human HepG2.2.15.7 assessed as reduction in HBV DNA level incubated for 9 days media replaced every 3 days once with test compound by RT-PCR analysis; type: functional, organism-based
# Outline: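 HepG2.2.15.7 cells, 1 × 10^4 per well, settled 24 h before exposure to a range of concentrations; drug-containing medium renewed every three days. At day nine, supernatant HBV DNA quantified by real-time PCR. IC50 is the concentration giving 50% inhibition of supernatant HBV DNA.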
compound,measurement,setting,value
C=C1[C@@H](n2cc(F)c3c(N)ncnc32)[C@H](O)[C@H](O)[C@@]1(C)CO,CC50,[1],> 100 µM
same,IC50,Hepatitis B virus,> 100 µM
C=C1[C@@H](n2ccc3c(N)ncnc32)[C@H](O)[C@H](O)[C@@]1(C)CO,CC50,[1],> 100 µM
same,IC50,Hepatitis B virus,> 100 µM
C=C1[C@@H](n2cc(Cl)c3c(N)ncnc32)[C@H](O)[C@H](O)[C@@]1(C)CO,CC50,[1],> 100 µM
same,IC50,Hepatitis B virus,22.9 µM
C=Cc1cn([C@@H]2C(=C)[C@](C)(CO)[C@@H](O)[C@H]2O)c2ncnc(N)c12,CC50,[1],> 100 µM
same,IC50,Hepatitis B virus,> 100 µM
C#Cc1cn([C@@H]2C(=C)[C@](C)(CO)[C@@H](O)[C@H]2O)c2ncnc(N)c12,CC50,[1],> 100 µM
same,IC50,Hepatitis B virus,6.3 µM
C=C1[C@H](CO)[C@@H](O)C[C@@H]1n1cnc2c(=O)[nH]c(N)nc21 [ENTECAVIR],CC50,[1],> 0.1 µM
same,IC50,Hepatitis B virus,0.00018 µM
Nc1ncnc2c1ncn2[C@@H]1C[C@H](CO)[C@@H](O)[C@H]1O [ARISTEROMYCIN],CC50,[1],> 3 µM
same,IC50,Hepatitis B virus,> 3 µM
C=C1[C@@H](n2cc(Br)c3c(N)ncnc32)[C@H](O)[C@H](O)[C@@]1(C)CO,CC50,[1],> 100 µM
same,IC50,Hepatitis B virus,8.3 µM
C=C1[C@@H](n2cc(I)c3c(N)ncnc32)[C@H](O)[C@H](O)[C@@]1(C)CO,CC50,[1],87.5 µM
same,IC50,Hepatitis B virus,3.4 µM
